Assay results as given in article PMC6800648 (Cell chemical biology, 2019).
Several values for one entry are separate records, joined by “and”; a condition that tells them apart may be missing. Equal values may be shown once. Square brackets hold non-standard residues; d marks the D form. Peptide text beside a SMILES is read from it. * marks the point of attachment. Lys(Me,2-norbornyl) = CN(CCCC[C@H](N)C(=O)O)C1CC2CCC1C2; Benzoyl(4-tBu) = CC(C)(C)c1ccc(C(=O)*)cc1; Lys(Et2) = CCN(CC)CCCC[C@H](N)C(=O)O

How the values were obtained:
[1] = target: T1, CBX7 and RING1B (Mus musculus, UniProt Q8VDS3); test: ChIP-qPCR / ChIP-seq in mESCs; type: cell-based; details: 4 hours, 20 μM
T1 sequence (Q8VDS3 1-158): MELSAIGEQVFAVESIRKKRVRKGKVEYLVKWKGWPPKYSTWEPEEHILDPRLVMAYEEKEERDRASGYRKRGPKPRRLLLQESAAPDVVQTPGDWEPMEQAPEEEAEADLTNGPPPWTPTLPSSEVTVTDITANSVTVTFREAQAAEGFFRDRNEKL
T1 sequence (Q9CQJ4 2-336 partner limits assumed): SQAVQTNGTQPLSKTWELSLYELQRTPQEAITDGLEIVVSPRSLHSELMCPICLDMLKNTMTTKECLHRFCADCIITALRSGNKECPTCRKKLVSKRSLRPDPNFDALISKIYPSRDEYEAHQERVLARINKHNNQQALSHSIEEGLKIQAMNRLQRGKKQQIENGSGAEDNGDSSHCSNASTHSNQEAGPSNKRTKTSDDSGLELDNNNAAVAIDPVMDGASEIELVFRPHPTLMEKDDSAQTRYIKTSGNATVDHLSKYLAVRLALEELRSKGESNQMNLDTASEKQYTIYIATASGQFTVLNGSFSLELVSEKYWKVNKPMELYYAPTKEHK

[2] = tested on: mESCs; test: CellTiter-Glo viability assay in mESCs; type: cell-based, mouse; details: 48 hr
Method in brief: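 Mouse ES cells, 5,000 per well, exposed in technical triplicate for 48 hr at 37°C to a ten-point three-fold dilution series prepared from 50 mM DMSO stocks (0.2% DMSO final). Media-only wells served as negative controls. After equilibrating at room temperature, CellTiter-Glo was added, with 2 min shaking and 10 min settling, then luminescence read.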

[3] = target: T2, CBX7 chromodomain (Homo sapiens, UniProt O95931); test: Fluorescence polarization; type: biochemical; details: for enhancement in CBX7 affinity for FAM-dsDNA: 1:3 ratio of compound to protein titration; for allosteric modulator class of oligonucleotide binding: FP data fit to the Stockton/Ehlert allosteric binding model; for α (factor of enhancement of CBX7 affinity for the DNA probe): Stockton/Ehlert allosteric binding model, 1:3 compound to CBX7, 100 nM FAM-dsDNA
T2 sequence (O95931 1-62): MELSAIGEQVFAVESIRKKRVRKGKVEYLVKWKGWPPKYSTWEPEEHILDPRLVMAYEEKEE
Method in brief: (§1)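 Buffer: 25 mM Tris-HCl pH 7.4, 100 mM NaCl, 0.05% Tween-20, 2 mM DTT; 100 nM FAM-dsDNA or FAM-ANRIL-RNA; 0.2% DMSO; 30 min at RT. Compound titration: eight-point three-fold series from 100 µM with 30 µM CBX7 chromodomain. Ratio mode: CBX7 and test compound co-diluted at fixed 3:1 from 300 µM/100 µM. Polarisation normalised to a no-protein control; α fitted by the Stockton-Ehlert allosteric model.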

[4] = tested on: CBX7 chromodomain; details: ref Stuckey et al., 2016a, 2016b; cited from earlier work
[5] = target: T2, CBX7 chromodomain; test: Electrophoretic mobility shift assay; type: biochemical; details: for binding to CBX7 by Coomassie stain (higher molecular weight band shifts): EMSA gel; for effect on FAM-dsDNA binding to CBX7: EMSA, 150 mM CBX7 and 100 nM FAM-dsDNA probe, 1:3 ratio of compound to CBX7
Method in brief: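 Buffer: 25 mM Tris-HCl pH 7.4, 100 mM NaCl, 0.05% Tween-20, 2 mM DTT. Compound runs used 150 µM CBX7 with 100 nM FAM-DNA probe and 50 µM test compound (0.3% DMSO); protein-only runs used a three-fold CBX7 series. Binding 20 min on ice. Native 10% Tris-glycine gel at 100 V, 4°C, 90 min in the dark. FAM fluorescence imaged, then Coomassie-stained.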

[6] = target: T3, CBX7 (Mus musculus, UniProt Q8VDS3); test: Polycomb in-vivo Assay; type: cell-based
T3 sequence (Q8VDS3 2-69 limits assumed): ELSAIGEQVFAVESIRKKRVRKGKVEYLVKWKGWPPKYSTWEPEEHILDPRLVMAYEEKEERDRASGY

[7] = tested on: Polycomb target genes; test: RT-qPCR mRNA expression in HEK293 cells; type: cell-based, human; details: for effect on transcription of Polycomb target genes: HEK293, 6 μM and 20 μM, 2 days
Method in brief: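 HEK293 cells were treated with test compounds at 6 µM and 20 µM for 2 days. RNA was reverse-transcribed and Polycomb target transcripts were quantified by qPCR with ~100–150 bp amplicons.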

[8] = tested on: CBX6 chromodomain; test: Isothermal titration calorimetry; type: binding; details: from ITC Kd values
Method in brief: (§2)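 ITC at 25 °C in 25 mM Tris-HCl pH 7.5, 150 mM NaCl, 2 mM β-mercaptoethanol. Typically 50 µM chromodomain in cell, 0.5 mM test compound in syringe (10:1 kept). Protein quantified by Edelhoch, compound by mass. One 0.2 µl injection then 26 × 1.5 µl injections at 180 s spacing; first point discarded. Kd from one-site nonlinear least-squares fit.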

[9] = target: T2, CBX7 chromodomain; test: Fluorescence polarization; type: biochemical
Method in brief: as §1

[10] = tested on: SUZ12 and H3K27me3; test: Capture ChIP-seq in mESCs, SUZ12 and H3K27me3; type: cell-based, mouse
[11] = target: T4, CBX7 chromodomain (Homo sapiens, UniProt O95931); test: Isothermal titration calorimetry; type: binding; details: ITC
T4 sequence (O95931 8-62): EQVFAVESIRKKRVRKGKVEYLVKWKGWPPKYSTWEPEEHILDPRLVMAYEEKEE
Method in brief: as §2

[12] = tested on: CDYL2 chromodomain; test: Isothermal titration calorimetry; type: binding; details: from ITC Kd values
Method in brief: as §2

[13] = target: T5, CBX7 (Mus musculus, UniProt Q8VDS3); type: cell-based; details: TetOFF reporter cell line; UNC4976 compared to UNC3866 treatment
T5 sequence (Q8VDS3 1-158): T1 sequence (Q8VDS3 1-158)

[14] = tested on: CBX2 chromodomain; test: Isothermal titration calorimetry; type: binding; details: from ITC Kd values
Method in brief: as §2

[15] = Stockton/Ehlert allosteric binding model, 1:3 compound to CBX7, 100 nM FAM-ANRIL-RNA

CBX7 and RING1B binding at PRC1 target TSSs [1]	enhancement in CBX7 affinity for FAM-dsDNA [3]	allosteric modulator class of oligonucleotide binding [3]	α (factor of enhancement of CBX7 affinity for the DNA probe) [3]	binding to CBX7 by Coomassie stain (higher molecular weight band shifts) [5]	effect on FAM-dsDNA binding to CBX7 [5]	EC50 [6] [µM]	SMILES	effect on transcription of Polycomb target genes [7]	also measured
more limited impact	negligible enhancement	silent allosteric modulator (SAM)	1.5	showed binding to CBX7	did not have any effect	41.7 ± 2.24	CCN(CC)CCCC[C@H](NC(=O)[C@H](CC(C)C)NC(=O)[C@H](C)NC(=O)[C@H](Cc1ccccc1)NC(=O)c1ccc(C(C)(C)C)cc1)C(=O)N[C@@H](CO)C(=O)OC [UNC3866, methyl N^2-(4-(tert-butyl)benzoyl)-L-phenylalanyl-L-alanyl-L-leucyl-N^6,N^6-diethyl-L-lysyl-L-serinate] ({Benzoyl(4-tBu)}-FAL[Lys(Et2)]S-OMe)	either no or a mild effect	mESC viability upon compound treatment [2]: non-toxic; fold more potent than fragments of the endogenous H3K27me3 peptide [4]: > 100 fold
substantially reduced	significant enhancement	positive allosteric modulator	4.2	showed binding to CBX7	enhanced FAM-dsDNA binding	3.21 ± 0.352	COC(=O)[C@H](CO)NC(=O)[C@H](CCCCN(C)C1CC2CCC1C2)NC(=O)[C@H](CC(C)C)NC(=O)[C@H](C)NC(=O)[C@H](Cc1ccccc1)NC(=O)c1ccc(C(C)(C)C)cc1 (stereo partly drawn) [UNC4976, methyl N^6-(bicyclo[2.2.1]heptan-2-yl)-N^2-(4-(tert-butyl)benzoyl)-L-phenylalanyl-L-alanyl-L-leucyl-N^6-methyl-L-lysyl-L-serinate] ({Benzoyl(4-tBu)}-FAL[Lys(Me,2-norbornyl)]S-OMe)	pronounced increase in transcription	mESC viability upon compound treatment ([2]; at 100 μM): weak toxicity; change of fluorescence polarization on compound titration ([3]; 30 μM CBX7 chromodomain, 100 nM FAM-dsDNA): increased polarization; selectivity for CBX4/7 over CBX6 [8]: 9 fold; effect on CBX7 binding to FAM-ANRIL-RNA ([9]; 1:3 ratio of compound to protein titration): promoted enhanced CBX7 binding to RNA; α (factor of enhancement of CBX7 affinity for the RNA probe) [9, 15]: 4.0; β (ratio of FP factors between [RNA:CBX7:UNC] and [RNA:CBX7]) [9, 15]: 1.1; reduction in SUZ12 binding and H3K27me3 [10]: only a mild or insignificant reduction; fold more potent than UNC3866 in the CBX7 reporter cell line ([6]; EC50 ratio versus UNC3866): ~ 14 fold and 14 fold; affinity for CBX4 and CBX7 compared [11]: equipotent affinity; selectivity for CBX4/7 over CDYL2 [12]: 8 fold; fold higher expression than UNC3866 treatment at the same concentration ([7]; HEK293, in some cases): 8 fold; derepression of the GFP reporter gene / maintenance of Polycomb silencing [13]: enhanced; selectivity for CBX4/7 over CBX2 [14]: 28 fold
